Results on 24 compounds are retold here after ChEMBL document CHEMBL3045950, “Design, synthesis, and analysis of the quantitative structure-activity relationships of 4-phenyl-acyl-substituted 3-(2,5-dimethylphenyl)-4-hydroxy-1-azaspiro[4.5]dec-3-ene-2,8-dione derivatives” (2012).

Holding throughout (type): functional
Assay [1] concerns Aphis fabae. Kind of assay: Insecticidal activity against Aphis fabae (black bean aphid) apterous third-instar nymphae in tender soybean shoots assessed as inhibition activity at 100 mg/L after 72 hr. The method in brief: (§1)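 Test solutions were made in N,N-dimethylformamide and diluted to working concentration with distilled water containing TW-80 (0.1 mL L⁻¹). Aphids were dipped following a slightly modified FAO dip test. Assessment was made 72 h after treatment. Each treatment was run three times, and control groups were given water only. Deviation of values was 5%.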

In assay [2] the test system is Aphis fabae. Description: Insecticidal activity against Aphis fabae (black bean aphid) apterous third-instar nymphae in tender soybean shoots assessed as inhibition activity at 10 mg/L after 72 hr. The method in brief: as §1
Assay [3] relates to Tetranychus cinnabarinus. Description: Larvicidal activity against Tetranychus cinnabarinus (carmine spider mite) fifty third-instar mite larvae assessed as inhibition activity at 100 mg/L after 72 hr. In short, it runs like this:
(§2)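 Test solutions were made in N,N-dimethylformamide and diluted with distilled water containing TW-80 (0.1 mL L⁻¹). Fifty third-instar larvae were dipped in the dilution for 5 s, and excess liquid was removed. Larvae were then held in an air-conditioned room, and mortality was scored at 72 h. Tests were run in triplicate, and controls were treated with water only.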

Assay [4] concerns Tetranychus cinnabarinus. Description: Larvicidal activity against Tetranychus cinnabarinus ( carmine spider mite ) fifty third-instar mite larvae assessed as inhibition activity at 10 mg/L after 72 hr. The method in brief: as §2

What is called inhibition is the share of the control response that was lost under treatment. With `Cc1ccc(C)c(C2=C(OC(=O)Cc3ccc(Cl)cc3)C3(CCC(=O)CC3)NC2=O)c1`, the results for the inhibition at 100 µg/mL in the assay with Aphis fabae [1] and in the assay on Tetranychus cinnabarinus [3] were 89.8% and 58%, respectively. Also, the inhibition at 10 µg/mL in the assay on Aphis fabae [2] amounted to 47.3%; with Tetranychus cinnabarinus [4], 17.8%.
For `Cc1ccc(C)c(C2=C(OC(=O)Cc3ccc([N+](=O)[O-])cc3)C3(CCC(=O)CC3)NC2=O)c1` the same measures were 92.2%, 73.8%, 32.3% and 16.3%.
The like results for `Cc1ccc(C)c(C2=C(OC(=O)Cc3ccc(Br)cc3)C3(CCC(=O)CC3)NC2=O)c1` were, in that order, 47.8%, 32.5%, 9.78% and 5.25%.
In the case of `Cc1ccc(C)c(C2=C(OC(=O)Cc3ccc(C(F)(F)F)cc3)C3(CCC(=O)CC3)NC2=O)c1`, the inhibition at 100 µg/mL with Aphis fabae [1] amounted to 98.6%; in the assay on Tetranychus cinnabarinus [3], 85.3%. In addition, the inhibition at 10 µg/mL with Aphis fabae [2] was 60%; in the assay on Tetranychus cinnabarinus [4] it was 49%.
For `CCCC(=O)OC1=C(c2cc(C)ccc2C)C(=O)NC12CCC(=O)CC2`, the inhibition at 100 µg/mL in the assay on Aphis fabae [1] worked out at 98.7%; with Tetranychus cinnabarinus [3], 54.7%. Further, the inhibition at 10 µg/mL with Aphis fabae [2] turned out to be 37.3%; with Tetranychus cinnabarinus [4] it was 19.7%.
As to `CCOC(=O)OC1=C(c2cc(C)ccc2C)C(=O)N[C@]12CC[C@@H](OC)CC2` [SPIROTETRAMAT], the inhibition at 100 µg/mL was 100% in the assay on Aphis fabae [1] and 75% in the assay on Tetranychus cinnabarinus [3]. For the same compound, the inhibition at 10 µg/mL in the assay with Aphis fabae [2] came to 96.8%; in the assay with Tetranychus cinnabarinus [4], 26.3%.
For `Cc1ccc(C)c(C2=C(OC(=O)Cc3ccccc3)C3(CCC(=O)CC3)NC2=O)c1` the same measures were 95.6%, 66.8%, 62.8% and 38.9%.
The like results for `CCOC(=O)OC1=C(c2cc(C)ccc2C)C(=O)NC12CCC(=O)CC2` were, in that order, 93.5%, 62.3%, 45.9% and 30.4%.
The like results for `Cc1ccc(C)c(C2=C(OC(=O)c3ccccc3)C3(CCC(=O)CC3)NC2=O)c1` were, in that order, 91.8%, 49.8%, 29.3% and 18.2%.
Regarding `C/C=C/C(=O)OC1=C(c2cc(C)ccc2C)C(=O)NC12CCC(=O)CC2`, the inhibition at 100 µg/mL in the assay on Aphis fabae [1] came to 85.6%; with Tetranychus cinnabarinus [3], 58.2%. Also, the figures for the inhibition at 10 µg/mL with Aphis fabae [2] and with Tetranychus cinnabarinus [4] were 34.9% and 23.4%, respectively.
On to `COc1ccc(CC(=O)OC2=C(c3cc(C)ccc3C)C(=O)NC23CCC(=O)CC3)cc1`, for which the values for the inhibition at 100 µg/mL in the assay with Aphis fabae [1] and in the assay with Tetranychus cinnabarinus [3] were 92.1% and 80.5%, respectively. The inhibition at 10 µg/mL with Aphis fabae [2] amounted to 87.3%; in the assay with Tetranychus cinnabarinus [4] it was 24.4%.
With `Cc1ccc(C)c(C2=C(OC(=O)c3ccccc3C)C3(CCC(=O)CC3)NC2=O)c1`, the inhibition at 100 µg/mL in the assay with Aphis fabae [1] was 25.5%; with Tetranychus cinnabarinus [3] it was 59.4%. The inhibition at 10 µg/mL came out at 6.27% with Aphis fabae [2] and 17.3% in the assay with Tetranychus cinnabarinus [4].
The like results for `Cc1cc(C)c(CC(=O)OC2=C(c3cc(C)ccc3C)C(=O)NC23CCC(=O)CC3)c(C)c1` were, in that order, 69.2%, 39.4%, 25.2% and 12.1%.
For the compound `Cc1ccc(C)c(C2=C(OC(=O)CC(C)(C)C)C3(CCC(=O)CC3)NC2=O)c1`, the inhibition at 100 µg/mL came to 62.1% in the assay on Aphis fabae [1] and 26.1% in the assay with Tetranychus cinnabarinus [3]. For the same compound, the inhibition at 10 µg/mL stood at 21.6% with Aphis fabae [2] and 8.76% with Tetranychus cinnabarinus [4].
For `Cc1cc(C)c(C2=C(OC(=O)CC(C)(C)C)C3(CCCC3)OC2=O)c(C)c1` [SPIROMESIFEN] the same measures were 62.5%, 80.2%, 14.3% and 42.1%.
In the case of `Cc1ccc(CC(=O)OC2=C(c3cc(C)ccc3C)C(=O)NC23CCC(=O)CC3)cc1`, the inhibition at 100 µg/mL in the assay on Aphis fabae [1] was 73.5%; in the assay on Tetranychus cinnabarinus [3], 70.8%. In addition, the inhibition at 10 µg/mL in the assay with Aphis fabae [2] was found to be 48.4%; with Tetranychus cinnabarinus [4] it was 21.8%.
For `Cc1ccc(C)c(C2=C(OC(=O)Cc3ccc(Cl)c(Cl)c3)C3(CCC(=O)CC3)NC2=O)c1` the same measures were 97.3%, 71.7%, 49.3% and 28.9%.
For `Cc1ccc(C)c(C2=C(OC(=O)Cc3cccc(Cl)c3)C3(CCC(=O)CC3)NC2=O)c1` the same measures were 44.6%, 24.7%, 13.6% and 3.23%.
As for `Cc1ccc(C)c(C2=C(OC(=O)Cc3ccc(F)cc3)C3(CCC(=O)CC3)NC2=O)c1`, the inhibition at 100 µg/mL was 93.7% in the assay on Aphis fabae [1] and 49% in the assay with Tetranychus cinnabarinus [3]. Besides, the values for the inhibition at 10 µg/mL in the assay on Aphis fabae [2] and in the assay with Tetranychus cinnabarinus [4] were 69.3% and 29.9%, respectively.
In the case of `Cc1ccc(C)c(C2=C(OC(=O)Cc3ccc(Cl)cc3Cl)C3(CCC(=O)CC3)NC2=O)c1`, the inhibition at 100 µg/mL in the assay with Aphis fabae [1] was 85.6%; with Tetranychus cinnabarinus [3] it was 75.9%. Also, the inhibition at 10 µg/mL in the assay with Aphis fabae [2] amounted to 26.9%; in the assay on Tetranychus cinnabarinus [4] it was 31.2%.
For `Cc1ccc(C)c(C2=C(OC(=O)Cc3ccccc3Cl)C3(CCC(=O)CC3)NC2=O)c1` the same measures were 96.5%, 53.5%, 59.2% and 28.3%.
Turning to `Cc1ccc(C)c(C2=C(OC(=O)c3ccc(Cl)cc3)C3(CCC(=O)CC3)NC2=O)c1`, the inhibition at 100 µg/mL in the assay with Aphis fabae [1] stood at 68.2%; in the assay on Tetranychus cinnabarinus [3] it was 42.9%. Moreover, the figures for the inhibition at 10 µg/mL with Aphis fabae [2] and in the assay with Tetranychus cinnabarinus [4] were 10.8% and 9.23%, respectively.
Regarding `Cc1ccc(C)c(CC(=O)OC2=C(c3cc(C)ccc3C)C(=O)NC23CCC(=O)CC3)c1`, the inhibition at 100 µg/mL came to 76.2% with Aphis fabae [1] and 61.6% in the assay with Tetranychus cinnabarinus [3]. Besides, the inhibition at 10 µg/mL with Aphis fabae [2] is 37.3%; with Tetranychus cinnabarinus [4] it was 24.6%.
The like results for `CCC(C)(C)C(=O)OC1=C(c2ccc(Cl)cc2Cl)C(=O)OC12CCCCC2` [SPIRODICLOFEN] were, in that order, 60.3%, 70.6%, 19.4% and 36.7%.
